ChEMBL document CHEMBL1153234, “Synthesis and biological evaluation of nitrogen-containing chalcones as possible anti-inflammatory and antioxidant agents” (Bioorg Med Chem Lett, 2010)
Calls of active or inactive are those of the source. No cut-off for these calls is given here.

What was measured:
[1] = test system: Radical scavenging activity; assay: Antioxidant activity assessed as DPPH radical scavenging activity at 10 uM; assay type: functional
How it was run: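 Test sample from a 1 mM stock in absolute ethanol was mixed with DPPH radical (10^-4 M in absolute ethanol). Absorbance was read at 517 nm after 20 min. Quercetin served as reference. Values are means of n = 2.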

[2] = Inhibition of trypsin at 10 uM
How it was run: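 Trypsin (0.075 mg/mL) was preincubated 20 min with test sample from a 1 mM stock. The reaction was stopped with 5% trichloroacetic acid and centrifuged. Acid-soluble protein was measured by the Lowry method. Salicylic acid (10^-6 M) was the reference. Values are means of n = 2.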

[3] = target: T1, Prostaglandin G/H synthase 2 (Ovis aries) (UniProt P79208); assay: Inhibition of ovine COX2 at 1 mM by colorimetric assay
T1 sequence (whole entry): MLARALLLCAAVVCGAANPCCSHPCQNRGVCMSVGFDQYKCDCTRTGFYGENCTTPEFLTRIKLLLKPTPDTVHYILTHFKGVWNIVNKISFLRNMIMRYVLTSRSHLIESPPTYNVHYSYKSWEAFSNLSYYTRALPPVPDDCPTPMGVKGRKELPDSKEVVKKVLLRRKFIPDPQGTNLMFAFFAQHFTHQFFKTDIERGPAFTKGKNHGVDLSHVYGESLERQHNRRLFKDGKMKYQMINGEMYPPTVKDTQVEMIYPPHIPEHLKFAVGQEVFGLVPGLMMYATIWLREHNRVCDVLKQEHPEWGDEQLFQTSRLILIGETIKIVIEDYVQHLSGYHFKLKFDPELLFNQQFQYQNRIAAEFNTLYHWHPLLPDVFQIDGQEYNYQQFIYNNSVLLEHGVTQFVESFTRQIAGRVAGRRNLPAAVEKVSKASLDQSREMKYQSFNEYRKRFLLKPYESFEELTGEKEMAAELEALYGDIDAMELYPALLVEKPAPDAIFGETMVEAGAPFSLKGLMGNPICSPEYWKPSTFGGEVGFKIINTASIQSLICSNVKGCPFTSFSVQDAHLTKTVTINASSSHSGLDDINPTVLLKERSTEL
How it was run: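 Ovine COX-2 was tested with a colorimetric screening kit. Enzyme, heme and assay buffer were preincubated 5 min at 25 °C with test sample added from a 1 mM solution. Colorimetric substrate and arachidonic acid were then added, followed by a further 5 min at 25 °C. Absorbance was read at 590 nm, and % activity = inhibitor-well/no-inhibitor-well absorbance × 100. Values are means of n = 2.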

[4] = target: T2, Beta-glucuronidase (Homo sapiens) (UniProt P08236); assay: Inhibition of beta-glucuronidase at 10 uM
T2 sequence (whole entry): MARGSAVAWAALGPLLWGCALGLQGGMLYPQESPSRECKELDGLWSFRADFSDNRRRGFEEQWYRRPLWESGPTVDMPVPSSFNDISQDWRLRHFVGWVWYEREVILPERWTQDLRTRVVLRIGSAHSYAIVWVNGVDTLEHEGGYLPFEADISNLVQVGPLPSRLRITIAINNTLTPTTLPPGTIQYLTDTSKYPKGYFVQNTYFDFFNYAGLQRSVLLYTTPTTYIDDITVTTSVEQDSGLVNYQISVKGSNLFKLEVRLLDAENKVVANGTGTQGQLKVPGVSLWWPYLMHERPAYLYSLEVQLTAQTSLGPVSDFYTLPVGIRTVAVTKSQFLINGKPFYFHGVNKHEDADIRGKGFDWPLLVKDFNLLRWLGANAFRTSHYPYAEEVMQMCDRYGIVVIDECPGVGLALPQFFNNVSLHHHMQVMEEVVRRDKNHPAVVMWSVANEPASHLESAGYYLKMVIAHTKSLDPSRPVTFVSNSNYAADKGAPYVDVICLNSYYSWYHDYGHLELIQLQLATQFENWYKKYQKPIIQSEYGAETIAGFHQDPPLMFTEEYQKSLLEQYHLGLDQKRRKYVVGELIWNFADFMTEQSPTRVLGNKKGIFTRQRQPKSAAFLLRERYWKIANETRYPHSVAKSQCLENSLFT
How it was run: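 Test sample from a 1 mM stock in 0.1 M acetate buffer pH 7.4 was preincubated 5 min at 37 °C with 2.5 mM p-nitrophenyl β-D-glucopyranosiduronic acid. β-Glucuronidase was then added and the mixture incubated 30 min. The reaction was stopped with 0.5 N NaOH and read at 410 nm. Salicylic acid (1 mM) was the reference. Values are means of n = 2.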

[5] = target: T3, Prostaglandin G/H synthase 1 (Ovis aries) (UniProt P05979); conditions: at 1 mM
T3 sequence (whole entry): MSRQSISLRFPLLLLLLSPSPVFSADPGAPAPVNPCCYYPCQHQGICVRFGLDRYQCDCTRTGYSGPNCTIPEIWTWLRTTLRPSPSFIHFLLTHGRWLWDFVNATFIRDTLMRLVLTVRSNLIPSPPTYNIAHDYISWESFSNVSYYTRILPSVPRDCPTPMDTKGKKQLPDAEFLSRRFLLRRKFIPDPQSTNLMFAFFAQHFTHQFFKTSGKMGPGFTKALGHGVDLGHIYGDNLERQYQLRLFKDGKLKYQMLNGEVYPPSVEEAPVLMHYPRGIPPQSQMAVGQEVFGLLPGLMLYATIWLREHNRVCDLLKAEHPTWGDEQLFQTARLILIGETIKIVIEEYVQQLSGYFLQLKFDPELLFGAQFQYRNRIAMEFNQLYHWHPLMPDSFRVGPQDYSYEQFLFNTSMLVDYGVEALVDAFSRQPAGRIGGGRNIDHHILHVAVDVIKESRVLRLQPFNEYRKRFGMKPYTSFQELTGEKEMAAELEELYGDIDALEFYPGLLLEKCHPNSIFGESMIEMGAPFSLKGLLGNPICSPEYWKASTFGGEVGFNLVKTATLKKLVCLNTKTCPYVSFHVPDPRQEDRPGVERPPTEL

Row | Structure (SMILES) | Activity [1] | inhibition [2] | inhibition [3] | inhibition [4] | inhibition [5]
1 | COc1cc(OC)c(C(=O)/C=C/c2ccccc2Br)c(O)c1CN1CCN(C)CC1 | 27.8% | 1.2% | 48.9% | 42% | –
2 | COc1cc(OC)c(C(=O)/C=C/c2ccccc2F)c(O)c1CN1CCN(C)CC1 | 35.3% | inactive | 44.9% | inactive | 19.2%
3 | COc1cc(O)c(CN2CCCC2)c(O)c1C(=O)/C=C/c1ccccc1F | 32.9% | 1.2% | 21.4% | inactive | –
4 | COc1cc(OC)c(C(=O)/C=C/c2ccccc2Br)c(O)c1CN1CCOCC1 | 16.7% | 1.6% | 42.3% | 32.8% | –
5 | COc1cc(OC)c(C(=O)/C=C/c2cccc(F)c2)c(O)c1CN1CCOCC1 | 24% | 19.5% | 38.9% | 10.8% | –
6 | COc1cc(OC)c(C(=O)/C=C/c2ccccc2Cl)c(O)c1CN1CCCCC1 | 18.4% | 0.7% | 91.5% | 31.2% | 30.4%
7 | COc1cc(OC)c(C(=O)/C=C/c2cccc(Cl)c2)c(O)c1CN1CCOCC1 | 21.9% | 1.1% | 48.2% | 13.9% | –
8 | COc1cc(OC)c(C(=O)/C=C/c2cccc(Br)c2)c(O)c1CN1CCN(C)CC1 | 37% | 1.4% | 33.3% | 75.4% | –
9 | CC(=O)Oc1ccccc1C(=O)O | – | – | 35.1% | – | –
10 | COc1cc(OC)c(C(=O)/C=C/c2cccc(Br)c2)c(O)c1CN1CCCC1 | 35.7% | 1.3% | 19.9% | 59.8% | –
11 | COc1cc(OC)c(C(=O)/C=C/c2ccccc2Br)c(O)c1CN1CCCC1 | 25% | 1.5% | 20.4% | 34.7% | –
12 | COc1cc(OC)c(C(=O)/C=C/c2cccc(Cl)c2)c(O)c1CN1CCCC1 | 3.1% | 0.9% | 29.6% | 14.8% | –
13 | COc1cc(OC)c(C(=O)/C=C/c2cccc(F)c2)c(O)c1CN1CCCC1 | 11.7% | 1.3% | 21.4% | 19.4% | –
14 | COc1cc(OC)c(C(=O)/C=C/c2cccc(F)c2)c(O)c1CN1CCN(C)CC1 | 18.4% | inactive | 24.6% | 26.7% | –
15 | O=c1c(O)c(-c2ccc(O)c(O)c2)oc2cc(O)cc(O)c12 | 86.3% | – | – | – | –
16 | COc1cc(OC)c(C(=O)/C=C/c2cccc(Br)c2)c(O)c1CN1CCOCC1 | 10.1% | 1.2% | 22.4% | 29.3% | –
17 | COc1cc(OC)c(C(=O)/C=C/c2ccccc2Cl)c(O)c1CN1CCOCC1 | 24.8% | inactive | 25.6% | 48.1% | –
18 | COc1cc(OC)c(C(=O)/C=C/c2ccccc2F)c(O)c1CN1CCCCC1 | inactive | 1.4% | 19.9% | 56.6% | –
19 | COc1cc(OC)c(C(=O)/C=C/c2ccccc2Br)c(O)c1CN1CCCCC1 | 58.3% | 2.1% | 69.8% | 39.9% | –
20 | COc1cc(OC)c(C(=O)/C=C/c2cccc(Br)c2)c(O)c1CN1CCCCC1 | 33% | 2.8% | 87.5% | 15.4% | 21.7%
21 | COc1cc(OC)c(C(=O)/C=C/c2cccc(F)c2)c(O)c1CN1CCCCC1 | 14.6% | – | 21.7% | 7.06% | –
22 | COc1cc(OC)c(C(=O)/C=C/c2ccccc2F)c(O)c1CN1CCOCC1 | 19.2% | 2% | 27.1% | 21.8% | –
23 | COc1cc(OC)c(C(=O)/C=C/c2cccc(Cl)c2)c(O)c1CN1CCN(C)CC1 | 5.2% | 1.3% | 77.8% | 23.7% | 28.7%
24 | COc1cc(OC)c(C(=O)/C=C/c2ccccc2Cl)c(O)c1CN1CCCC1 | 7.89% | 0.8% | 42.5% | 32.4% | –
25 | COc1cc(OC)c(C(=O)/C=C/c2cccc(Cl)c2)c(O)c1CN1CCCCC1 | 20.9% | 0.5% | 87.9% | 66% | 25.2%
26 | O=C(O)c1ccccc1O | – | 89.2% | – | 23.3% | –
27 | COc1cc(OC)c(C(=O)/C=C/c2ccccc2Cl)c(O)c1CN1CCN(C)CC1 | 10.8% | 0.1% | 68.8% | 35.5% | 11.9%
